Data reported in ChEMBL document CHEMBL3351495, “Anti-inflammatory components of Chrysanthemum indicum flowers” (Bioorg Med Chem Lett, 2015).
Calls of active or inactive are those of the source. The calls are words filed in the database; no cut-off is given here.

Assays:
[1] = tested on: RAW264.7; experiment: Antiinflammatory activity in mouse RAW264.7 cells assessed as inhibition of LPS-stimulated nitric oxide production at 0.4 to 10 uM after 24 hrs by Griess assay; type: functional, cell-based
Procedure, shortened: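 NO made by LPS-stimulated RAW 264.7 cells was measured by Griess reaction. Each compound was screened at 0.4, 2.0 and 10.0 μM, all below the 50 μM level checked for viability by MTT. Results are mean ± SD from at least three independent experiments run in triplicate.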

[2] = tested on: RAW264.7; experiment: Antiinflammatory activity in mouse RAW264.7 cells assessed as inhibition of LPS-stimulated TNFalpha production at 0.4 to 2 uM by ELISA; type: functional, cell-based
Procedure, shortened: (§1)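 RAW 264.7 cells were stimulated with LPS, with or without each compound at 0.4, 2.0 and 10.0 μM, and secreted TNF-α was measured. Concentrations were kept below 50 μM, the level checked by MTT for viability. Values are mean ± SD from at least three independent experiments, each run in triplicate.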

[3] = tested on: RAW264.7; experiment: Cytotoxicity against mouse RAW264.7 cells at 50 uM by MTT assay; type: cell-based; details: raw264.7, 50 µM
[4] = tested on: RAW264.7; experiment: Antiinflammatory activity in mouse RAW264.7 cells assessed as inhibition of LPS-stimulated TNFalpha production at 10 uM by ELISA; type: functional; procedure, shortened: as §1
[5] = tested on: RAW264.7; experiment: Antiinflammatory activity in mouse RAW264.7 cells assessed as inhibition of LPS-stimulated TNFalpha production at 2 uM by ELISA; type: functional; procedure, shortened: as §1
[6] = tested on: RAW264.7; experiment: Inhibition of iNOS protein expression in LPS-stimulated mouse RAW264.7 cells by Western blot analysis; type: functional, cell-based
Procedure, shortened: (§2)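 RAW 264.7 cells exposed to LPS (1 μg/ml) with or without test agent at 0.4, 2 and 10 μM. Celecoxib (1 μM) served as reference. COX-2 and iNOS protein detected by Western blot, with actin as loading control.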

[7] = tested on: RAW264.7; experiment: Inhibition of COX2 protein expression in LPS-stimulated mouse RAW264.7 cells by Western blot analysis; type: functional, cell-based; procedure, shortened: as §2
[8] = tested on: RAW264.7; experiment: Antiinflammatory activity in mouse RAW264.7 cells assessed as inhibition of LPS-stimulated nitric oxide production at 10 uM after 24 hrs by Griess assay; type: functional; details: RAW264.7, 24 h
Procedure, shortened: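 Nitrite in the medium measured by Griess reaction and given as % inhibition of NO production. Celecoxib (1.0 μM) served as reference. Mean SD of at least three independent experiments, each in triplicate.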

Structure (SMILES) | inhibition [1] | inhibition [2] | Activity [3] | inhibition at 10 µM [4] | inhibition at 2 µM [5] | inhibition [6] | inhibition [7] | inhibition at 10 µM [8]
COC(=O)[C@]1(O)C[C@@H](O)[C@@H](OC(=O)/C=C/c2ccc(O)c(O)c2)[C@H](OC(=O)/C=C/c2ccc(O)c(O)c2)C1 | inactive | inactive | Non-toxic | 13% |  |  |  | 
OC[C@H]1O[C@@H](OCc2ccccc2)[C@H](O)[C@@H](O)[C@@H]1O | inactive | inactive | Non-toxic |  |  |  |  | 
COc1cc(CCCO)cc(OC)c1O[C@@H]1O[C@H](CO)[C@@H](O)[C@H](O)[C@H]1O [DIHYDROSYRINGIN] | inactive | inactive | Non-toxic | 13% |  |  |  | 
CC[C@H](C)C(=O)OC[C@@H]1O[C@@]2(C(=O)OC)C[C@@H](O)[C@@H](O)[C@@H]1O2 | inactive |  | Non-toxic | 22% | 14.4% |  |  | 
COc1cc(/C=C/CO)cc(OC)c1O[C@@H]1O[C@H](CO)[C@@H](O)[C@H](O)[C@H]1O [SYRINGIN] | inactive | inactive | Non-toxic | 13% |  |  |  | 
O=C(/C=C/c1ccc(O)c(O)c1)O[C@@H]1C[C@](O)(C(=O)O)C[C@@H](O)[C@H]1O [CHLOROGENIC ACID] | inactive |  | Non-toxic | 24.7% | 16.1% |  |  | 
COC(=O)[C@]1(O)C[C@@H](OC(=O)/C=C/c2ccc(O)c(O)c2)[C@@H](O)[C@H](OC(=O)/C=C/c2ccc(O)c(O)c2)C1 | inactive |  | Non-toxic |  |  |  |  | 
O=c1cc(-c2ccc(O)cc2)oc2cc(O[C@@H]3O[C@H](CO)[C@@H](O)[C@H](O)[C@H]3O)cc(O)c12 [APIGETRIN] | inactive |  | Non-toxic |  |  |  |  | 
COC(=O)[C@]1(O)C[C@@H](O)[C@@H](O)[C@H](OC(=O)/C=C/c2ccc(O)c(O)c2)C1 [CHLOROGENIC ACID METHYL ESTER] | inactive | inactive | Non-toxic |  |  |  |  | 
O=c1cc(-c2ccc(O)c(O)c2)oc2cc(O[C@@H]3O[C@H](CO)[C@@H](O)[C@H](O)[C@H]3O)cc(O)c12 [GALUTEOLIN] | inactive | inactive | Non-toxic | 13% |  |  |  | 
COc1cc(-c2cc(=O)c3c(O)cc(O)cc3o2)cc(OC)c1O [TRICIN] | inactive |  | Non-toxic |  |  |  |  | 
OC[C@H]1O[C@@H](OCCc2ccccc2)[C@H](O)[C@@H](O)[C@@H]1O | inactive | inactive | Non-toxic | 13% |  |  |  | 
O=C(/C=C/c1ccc(O)c(O)c1)O[C@@H]1C[C@@](OC(=O)/C=C/c2ccc(O)c(O)c2)(C(=O)O)C[C@@H](O)[C@@H]1O [CYNARIN] | inactive | inactive | Non-toxic |  |  |  |  | 
O=c1c(O)c(-c2ccc(O)c(O)c2)oc2cc(O[C@@H]3O[C@H](CO)[C@@H](O)[C@H](O)[C@H]3O)cc(O)c12 [QUERCIMERITRIN] |  | inactive | Non-toxic | 13% |  | Dose-dependent effect | Dose-dependent effect | 36.5%
COC(=O)[C@]1(O)C[C@@H](O)[C@@H](OC(=O)/C=C/c2ccc(O)c(O)c2)[C@H](O)C1 | inactive | inactive | Non-toxic |  |  |  |  | 
COc1cc(-c2oc3cc(O)cc(O)c3c(=O)c2O[C@@H]2O[C@H](CO)[C@@H](O)[C@H](O)[C@H]2O)ccc1O | inactive |  | Non-toxic |  |  |  |  | 
CC1=C(C/C=C\CCO[C@@H]2O[C@H](CO)[C@@H](O)[C@H](O)[C@H]2O)C(=O)CC1 | inactive |  | Non-toxic | 23% | 11.8% |  |  | 
O=c1c(O)c(-c2ccc(O)c(O)c2)oc2cc(O)cc(O)c12 [QUERCETIN] |  | inactive | Non-toxic | 13% |  | Dose-dependent effect | Dose-dependent effect | 46.1%
